Converted amounts (≈) assume the structure as drawn.
Key:
[1] = system: Mycobacterium tuberculosis; assay: Antitubercular activity against Mycobacterium tuberculosis Spec.192 assessed as fractional inhibitory concentration index in presence of 1/2 x MIC rifampicin incubated for 14 days by MABA method; format: functional; settings: time 14 day
Procedure, shortened: (§1)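 Interaction analysis in Middlebrook 7H9 with 10% OADC. Combination MICs came from mixing the derivative (1 to 1/32 MIC) with the reference drug at 1/2 MIC, and the reverse, after 14 days at 37 °C with McFarland 1 inoculum. FICI was calculated from the combination MIC values and the MICs alone.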

[2] = system: Mycobacterium tuberculosis; assay: Antitubercular activity against Mycobacterium tuberculosis Spec.192 assessed as fractional inhibitory concentration index in presence of 1/2 x MIC ethambutol incubated for 14 days by MABA method; format: functional; settings: time 14 day; procedure, shortened: as §1
[3] = system: Mycobacterium tuberculosis; assay: Antitubercular activity against Mycobacterium tuberculosis H37Rv ATCC 25618 assessed as fractional inhibitory concentration index incubated for 14 days in presence of 1/2 x MIC isoniazid by MABA method; format: functional; settings: time 14 day; procedure, shortened: as §1
[4] = system: Mycobacterium tuberculosis; assay: Antitubercular activity against Mycobacterium tuberculosis H37Rv ATCC 25618 assessed as fractional inhibitory concentration index incubated for 14 days in presence of 1/2 x MIC ethambutol by MABA method; format: functional; settings: time 14 day; procedure, shortened: as §1
[5] = system: Mycobacterium tuberculosis; assay: Antitubercular activity against Mycobacterium tuberculosis Spec.192 assessed as reduction in bacterial growth incubated for 14 days in presence of 1/2 x MIC streptomycin by MABA method; format: functional; settings: Mycobacterium tuberculosis, 192, 336 h; time 14 day
Procedure, shortened: (§2)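 Checkerboard-type combination in Middlebrook 7H9 with 10% OADC. The test derivative at 1 to 1/32 of its MIC alone was mixed with the reference drug fixed at 1/2 its MIC. 4 ml samples were inoculated with McFarland 1 suspension and incubated 14 days at 37 °C. MIC is the lowest derivative concentration in combination that inhibited growth in liquid medium.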

Staphylococcus aureus = assay: Antibacterial activity against Staphylococcus aureus NCTC 4163 assessed as bacterial growth inhibition measured after 18 hrs by two-fold serial microdilution method; format: functional
Procedure, shortened: (§3)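 Two-fold serial broth microdilution in MH II medium following modified CLSI procedures. Compounds were dissolved in DMSO and diluted in medium to at most 1% solvent, tested from 0.03125 to 512 μg/ml. Final inoculum 10^6 CFU/ml. MIC was taken as the lowest concentration with no visible growth after 18 h at 35 °C.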

[6] = system: Mycobacterium tuberculosis; assay: Antitubercular activity against Mycobacterium tuberculosis Spec.192 assessed as fractional inhibitory concentration index in presence of 1/2 x MIC streptomycin incubated for 14 days by MABA method; format: functional; settings: time 14 day; procedure, shortened: as §1
HaCaT [7] = assay: Cytotoxicity against human HaCaT cells assessed as reduction in cell viability at 100 uM measured after 72 hrs by MTT assay; format: cell-based
Procedure, shortened: (§4)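 MTT viability assay on cells grown in DMEM with 10% heat-inactivated FBS, penicillin/streptomycin and 20 mM HEPES at 37 °C/5% CO2. Cells were seeded at 1×10^4 per well and allowed to adhere for 24 h, then the medium was refreshed. Compounds were added at 20–140 μM for 72 h at 37 °C, followed by MTT (0.5 mg/mL in serum-free medium) for 4 h. Untreated cells served as control. IC50 is the concentration giving 50% growth inhibition versus control.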

[8] = system: Mycobacterium tuberculosis; assay: Potentiation of streptomycin-induced antimycobacterial activity against Mycobacterium tuberculosis Spec.192 assessed as fold decrease in streptomycin MIC at 1/2X MIC incubated for 14 days in presence of streptomycin by MABA method; format: functional; settings: time 14 day
Procedure, shortened: (§5)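 Combination assay in Middlebrook 7H9 broth with 10% OADC. The reference drug (INH, RMP, SM or EMB) was varied from 1 to 1/32 of its MIC, and the test derivative was fixed at 1/2 its own MIC. Single-agent MICs were determined first by MABA. Inoculum was 1 McFarland, with 14 days of incubation at 37 °C. The endpoint was the lowest reference-drug concentration that inhibited growth.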

HaCaT [9] = assay: Cytotoxicity against human HaCaT cells assessed as reduction in cell viability measured after 72 hrs by MTT assay; format: cell-based; procedure, shortened: as §4
[10] = system: Staphylococcus epidermidis; assay: Antibacterial activity against Staphylococcus epidermidis ATCC 12228 assessed as bacterial growth inhibition measured after 18 hrs by two-fold serial microdilution method; format: functional; procedure, shortened: as §3
V79 = assay: Cytotoxicity against Chinese Hamster V79 cells assessed as reduction in cell viability measured after 72 hrs by MTT assay; format: cell-based; settings: Cricetulus griseus, V79, 72 h; procedure, shortened: as §4
[11] = system: Mycobacterium scrofulaceum; assay: Antibacterial activity against Mycobacterium scrofulaceum assessed as inhibition of microbial growth incubated for 1 week by MABA method; format: functional; settings: 168 h, time 1 weeks
Procedure, shortened: (§6)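 Microplate Alamar Blue assay using two-fold serial microdilution in Middlebrook 7H9 broth with 10% OADC, compounds 0.125–512 µg/ml from DMSO stocks. Inoculum came from fresh LJ culture, was adjusted to McFarland 1 and diluted 1:20. Plates were incubated 1 week at 37 °C, Alamar blue was added and plates were re-incubated 24 h. MIC was the lowest concentration preventing the blue-to-pink change. Each plate carried growth and sterile controls.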

Pseudomonas aeruginosa = assay: Antibacterial activity against Pseudomonas aeruginosa NCTC 6749 assessed as bacterial growth inhibition measured after 18 hrs by two-fold serial microdilution method; format: functional; procedure, shortened: as §3
Mycobacterium xenopi = assay: Antibacterial activity against Mycobacterium xenopi assessed as inhibition of microbial growth incubated for 1 week by MABA method; format: functional; settings: 168 h, time 1 weeks; procedure, shortened: as §6
Klebsiella pneumoniae = assay: Antibacterial activity against Klebsiella pneumoniae ATCC 10031 assessed as bacterial growth inhibition measured after 18 hrs by two-fold serial microdilution method; format: functional; procedure, shortened: as §3
[12] = system: Mycobacterium tuberculosis; assay: Antitubercular activity against Mycobacterium tuberculosis H37Rv ATCC 25618 assessed as rifampicin MIC incubated for 14 days in presence of rifampicin by MABA method; format: functional; settings: H37Rv ATCC 25618, 336 h, time 14 day
Procedure, shortened: (§7)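 In Middlebrook 7H9 with 10% OADC, the reference drug (INH, RMP, SM or EMB) at 1 to 1/32 of its MIC alone was mixed with the test derivative fixed at 1/2 its MIC. 4 ml samples were inoculated with McFarland 1 suspension and incubated 14 days at 37 °C. MIC is the lowest drug concentration in combination that inhibited growth.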

[13] = system: Mycobacterium tuberculosis; assay: Antitubercular activity against Mycobacterium tuberculosis H37Rv ATCC 25618 assessed as ethambutol MIC incubated for 14 days in presence of ethambutol by MABA method; format: functional; settings: H37Rv ATCC 25618, 336 h, time 14 day; procedure, shortened: as §7
[14] = system: Mycobacterium tuberculosis; assay: Antitubercular activity against Mycobacterium tuberculosis H37Rv ATCC 25618 assessed as reduction in bacterial growth incubated for 14 days in presence of 1/2 x MIC ethambutol by MABA method; format: functional; settings: H37Rv ATCC 25618, 336 h, time 14 day; procedure, shortened: as §2
Proteus vulgaris = assay: Antibacterial activity against Proteus vulgaris NCTC 4635 assessed as bacterial growth inhibition measured after 18 hrs by two-fold serial microdilution method; format: functional; procedure, shortened: as §3
[15] = system: Mycobacterium tuberculosis; assay: Potentiation of streptomycin-induced antimycobacterial activity against Mycobacterium tuberculosis H37Rv ATCC 25618 assessed as fold decrease in streptomycin MIC at 1/2X MIC incubated for 14 days in presence of streptomycin by MABA method; format: functional; settings: time 14 day; procedure, shortened: as §5
[16] = system: Mycobacterium tuberculosis; assay: Antitubercular activity against Mycobacterium tuberculosis Spec.192 assessed as reduction in bacterial growth incubated for 14 days in presence of 1/2 x MIC rifampicin by MABA method; format: functional; settings: Mycobacterium tuberculosis, 192, 336 h; time 14 day; procedure, shortened: as §2
[17] = system: Mycobacterium tuberculosis; assay: Antitubercular activity against Mycobacterium tuberculosis Spec.192 assessed as fractional inhibitory concentration index in presence of 1/2 x MIC isoniazid incubated for 14 days by MABA method; format: functional; settings: time 14 day; procedure, shortened: as §1

SMILES | fractional inhibitory concentration index (FICI) [1] | fractional inhibitory concentration index (FICI) [2] | fractional inhibitory concentration index (FICI) [3] | fractional inhibitory concentration index (FICI) [4] | MIC [5] [µg/mL] | MIC (Staphylococcus aureus) [µg/mL] | fractional inhibitory concentration index (FICI) [6] | Activity (HaCaT [7]) | fold change (FC) [8] | IC50 (HaCaT [9]) [µM] | MIC [10] [µg/mL] | IC50 (V79) [µM] | MIC [11] [µg/mL] | MIC (Pseudomonas aeruginosa) [µg/mL] | MIC (Mycobacterium xenopi) [µg/mL] | MIC (Klebsiella pneumoniae) [µg/mL] | MIC [12] [µg/mL] | MIC [13] [µg/mL] | MIC [14] [µg/mL] | MIC (Proteus vulgaris) [µg/mL] | also measured
COc1ccc(-n2nnnc2Nc2cccc(Br)c2)cc1 | 0.5 | 0.75 | 4.125 | 0.75 | 0.5 | > 256 | 0.5 | Non-Toxic | 2 | 138 | > 256 | 241 | 512 | > 256 | > 512 | > 256 | 0.25 | 1 | 0.5 | > 256 | fold change (FC) [15]: 2; MIC [16]: 0.5 µg/mL; fractional inhibitory concentration index (FICI) [17]: 4.125
COc1ccc(-n2nnnc2Nc2ccc(Br)cc2)cc1 | 0.5 | 0.625 | 4.125 | 0.625 | 0.25 | > 256 | 0.375 | Non-Toxic | 4 | 131 | 256 (≈ 739 µM) | 212 | 512 | > 256 | 256 | > 256 | 0.25 | 1 | 0.25 | > 256 | fold change (FC) [15]: 4; MIC [16]: 0.5 µg/mL; fractional inhibitory concentration index (FICI) [17]: 4.125
